Assay results taken from ChEMBL document CHEMBL3393025, “Discovery of dual leucine zipper kinase (DLK, MAP3K12) inhibitors with activity in neurodegeneration models” (J Med Chem, 2015).

Tests used:
[1] = molecular target: T1, Mitogen-activated protein kinase kinase kinase 12 (Homo sapiens, UniProt Q12852); assay: Inhibition of DLK (unknown origin)
T1 sequence (Q12852 whole entry): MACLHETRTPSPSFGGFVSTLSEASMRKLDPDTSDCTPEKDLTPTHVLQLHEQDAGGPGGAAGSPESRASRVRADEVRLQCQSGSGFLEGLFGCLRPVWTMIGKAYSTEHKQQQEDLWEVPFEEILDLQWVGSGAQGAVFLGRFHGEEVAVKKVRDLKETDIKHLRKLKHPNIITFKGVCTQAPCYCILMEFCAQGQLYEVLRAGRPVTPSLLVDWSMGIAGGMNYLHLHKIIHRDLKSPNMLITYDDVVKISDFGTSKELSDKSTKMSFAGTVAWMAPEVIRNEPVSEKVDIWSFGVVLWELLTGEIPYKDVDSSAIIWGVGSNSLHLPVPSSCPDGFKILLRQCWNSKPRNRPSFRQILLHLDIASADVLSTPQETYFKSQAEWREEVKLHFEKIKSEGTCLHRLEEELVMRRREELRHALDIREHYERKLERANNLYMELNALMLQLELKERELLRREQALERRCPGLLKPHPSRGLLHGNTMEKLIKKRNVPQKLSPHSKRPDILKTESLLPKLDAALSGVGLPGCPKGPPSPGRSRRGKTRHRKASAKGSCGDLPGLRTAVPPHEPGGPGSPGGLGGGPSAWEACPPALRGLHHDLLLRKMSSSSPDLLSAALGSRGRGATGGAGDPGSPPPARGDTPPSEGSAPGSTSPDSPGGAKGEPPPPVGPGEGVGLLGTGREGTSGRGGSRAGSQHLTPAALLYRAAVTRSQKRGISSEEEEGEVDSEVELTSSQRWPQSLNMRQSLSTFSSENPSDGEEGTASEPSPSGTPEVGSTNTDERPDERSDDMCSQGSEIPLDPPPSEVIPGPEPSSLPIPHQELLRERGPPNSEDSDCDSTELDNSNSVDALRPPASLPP

[2] = molecular target: T1, Mitogen-activated protein kinase kinase kinase 12; assay: Inhibition of human DLK transfected in HEK293 cells assessed as JNK phosphorylation after 5.5 hrs by Hoechst-33342 staining-based assay; type: cell-based
[3] = Neuroprotective activity in E14.5 rat embryo DRG neurons; type: functional; conditions: drg neuron
Outline: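 DRG neurons freshly dissected from E14.5 rat embryos, plated at 1200−2000 cells/well on an astrocyte monolayer in DMEM/F12 with N3 supplement, 0.18% glucose and 25 ng/mL NGF. 200 μM uridine and 100 μM 5-fluorodeoxyuridine added next day. Cultured 4 days before axon degeneration assay. IC50 reported.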

Row | Compound | Ki [1] | IC50 [2] | IC50 [3]
1 | N#Cc1ccnc(Nc2cc(C3CCOCC3)cc(N3CCC(F)(F)C3)n2)c1 | 0.9 nM | 70 nM | –
2 | N#Cc1ccnc(Nc2cc(C3CCN(C4COC4)CC3)cc(C3CC3)n2)c1 | 1 nM | 62 nM | 155 nM
3 | FC1(F)CCN(c2nc(Nc3cc(C(F)(F)F)ccn3)cc(C3CCCNC3)n2)C1 (stereo not drawn) | 7 nM | 408 nM | –
4 | N#Cc1ccnc(Nc2cc(C3CN(C4COC4)C3)cc(N3CCC(F)(F)C3)n2)c1 | 0.7 nM | 57 nM | 99 nM
5 | N#Cc1ccnc(Nc2cc(C3CCN(C4COC4)CC3)cc(OC3CCC3)n2)c1 | 0.2 nM | 64 nM | 46 nM
6 | N#Cc1ccnc(Nc2cc(C3(C#N)CCOCC3)cc(N3CCC(F)(F)C3)n2)c1 | 5 nM | 79 nM | –
7 | Cc1cc(C2CCN(C3COC3)CC2)cc(Nc2cc(C#N)ccn2)n1 | – | 1600 nM | –
8 | CC(C)(O)c1cc(Nc2cc(C#N)ccn2)nc(N2CCC(F)(F)C2)c1 | 5 nM | 125 nM | 401 nM
9 | CC(C)(C#N)c1cc(Nc2cc(C#N)ccn2)nc(N2CCC(F)(F)C2)c1 | 14 nM | 193 nM | –
10 | N#Cc1ccnc(Nc2cc(C3CCN(C4COC4)CC3)cc(N3CCC3)n2)c1 | 8 nM | 141 nM | 448 nM
11 | CC(=O)N1CCC(c2cc(Nc3cc(C(F)(F)F)ccn3)nc(N3CCC(F)(F)C3)c2)CC1 | 1 nM | 69 nM | 171 nM
12 | CCc1cc(C2CCN(C3COC3)CC2)cc(Nc2cc(C#N)ccn2)n1 | – | 213 nM | 916 nM
13 | FC1(F)CCN(c2nc(Nc3cc(C(F)(F)F)ccn3)cc(C3CCOCC3)n2)C1 | 41 nM | 440 nM | –
14 | COC1CN(c2cc(C3CCN(C4COC4)CC3)cc(Nc3cc(C#N)ccn3)n2)C1 | 8 nM | 233 nM | 697 nM

Second part, led by results:

Row | Ki [1] | IC50 [2] | Compound | IC50 [3]
15 | 4 nM | 1300 nM | Cc1nc(Nc2cc(C(C)C)ccn2)cc(C2CCCN(C(=O)c3ccccc3)C2)n1 (racemic) | –
16 | 725 nM | – | Cc1nc(Nc2cc(C(F)(F)F)ccn2)cc(C2CCCNC2)n1 (racemic) | –
17 | 57 nM | 1000 nM | COc1ccnc(Nc2cc(C3CCCN(C(=O)c4ccccc4)C3)nc(C)n2)c1 (racemic) | –
18 | 24 nM | 229 nM | Cc1nc(Nc2cc(C(F)(F)F)ccn2)cc(C2CCCN(C(=O)c3ccccc3)C2)n1 (racemic) | –
19 | 90 nM | 1000 nM | Cc1nc(Nc2cc(C#N)ccn2)cc(C2CCCN(C(=O)c3ccccc3)C2)n1 (racemic) | –
20 | 7 nM | 109 nM | FC(F)(F)c1ccnc(Nc2cc(C3CCCNC3)nc(N3CCCC3)n2)c1 (stereo not drawn) | –
21 | 431 nM | – | CC(=O)N1CCC(c2cc(Nc3cc(C(F)(F)F)ccn3)nc(N3CCOCC3)n2)CC1 | –
22 | 166 nM | – | CC(=O)N1CCC(c2cc(Nc3cc(C(F)(F)F)ccn3)nc(N3CC(F)(F)C3)n2)CC1 | –
23 | 942 nM | – | Cc1nc(Nc2ccccn2)cc(C2CCCN(C(=O)c3ccccc3)C2)n1 (racemic) | –
24 | 35 nM | 641 nM | Cc1nc(Nc2ncc(C)s2)cc(C2CCCN(C(=O)c3ccccc3)C2)n1 (racemic) | –
25 | 25 nM | – | CC(=O)N1CCC(c2cc(Nc3cc(C#N)ccn3)nc(N3CCC(F)(F)C3)c2)CC1 | 180 nM
26 | 18 nM | 486 nM | Cc1nc(Nc2cc(C3CC3)ccn2)cc(C2CCCN(C(=O)c3ccccc3)C2)n1 (racemic) | –
27 | 33 nM | 300 nM | CC(=O)N1CCC(c2cc(Nc3cc(C(F)(F)F)ccn3)nc(N3CCC(F)(F)C3)n2)CC1 | –
28 | 85 nM | 767 nM | Cc1ccnc(Nc2cc(C3CCCN(C(=O)c4ccccc4)C3)nc(C)n2)c1 (racemic) | –
